# Assay results published in ChEMBL document CHEMBL2434966, “Novel N-4-piperazinyl-ciprofloxacin-chalcone hybrids: synthesis, physicochemical properties, anticancer and topoisomerase I and II inhibitory activity” (Eur J Med Chem, 2013).
# Assays:
# [1] = Aqueous solubility of the compound at pH 6.9 by UV spectroscopic analysis; assay type: physicochemical; settings: aqueous solution
# Method in brief: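 Excess solid (10 mg) shaken in buffer at pH 6.9 or 7.8, 37 °C. The filtrate was diluted into the linear calibration range and dissolved drug measured by UV absorbance at λmax 272 nm. Values are the average of at least three agreeing independent measurements.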
# [2] = biological target: DNA topoisomerase 2-alpha (Homo sapiens) (UniProt P11388); assay: Inhibition of human topoisomerase 2alpha-mediated relaxation of supercoiled pBR322 DNA at 100 uM after 30 mins by agarose gel electrophoresis relative to control
# DNA topoisomerase 2-alpha (Homo sapiens), sequence (P11388 whole entry): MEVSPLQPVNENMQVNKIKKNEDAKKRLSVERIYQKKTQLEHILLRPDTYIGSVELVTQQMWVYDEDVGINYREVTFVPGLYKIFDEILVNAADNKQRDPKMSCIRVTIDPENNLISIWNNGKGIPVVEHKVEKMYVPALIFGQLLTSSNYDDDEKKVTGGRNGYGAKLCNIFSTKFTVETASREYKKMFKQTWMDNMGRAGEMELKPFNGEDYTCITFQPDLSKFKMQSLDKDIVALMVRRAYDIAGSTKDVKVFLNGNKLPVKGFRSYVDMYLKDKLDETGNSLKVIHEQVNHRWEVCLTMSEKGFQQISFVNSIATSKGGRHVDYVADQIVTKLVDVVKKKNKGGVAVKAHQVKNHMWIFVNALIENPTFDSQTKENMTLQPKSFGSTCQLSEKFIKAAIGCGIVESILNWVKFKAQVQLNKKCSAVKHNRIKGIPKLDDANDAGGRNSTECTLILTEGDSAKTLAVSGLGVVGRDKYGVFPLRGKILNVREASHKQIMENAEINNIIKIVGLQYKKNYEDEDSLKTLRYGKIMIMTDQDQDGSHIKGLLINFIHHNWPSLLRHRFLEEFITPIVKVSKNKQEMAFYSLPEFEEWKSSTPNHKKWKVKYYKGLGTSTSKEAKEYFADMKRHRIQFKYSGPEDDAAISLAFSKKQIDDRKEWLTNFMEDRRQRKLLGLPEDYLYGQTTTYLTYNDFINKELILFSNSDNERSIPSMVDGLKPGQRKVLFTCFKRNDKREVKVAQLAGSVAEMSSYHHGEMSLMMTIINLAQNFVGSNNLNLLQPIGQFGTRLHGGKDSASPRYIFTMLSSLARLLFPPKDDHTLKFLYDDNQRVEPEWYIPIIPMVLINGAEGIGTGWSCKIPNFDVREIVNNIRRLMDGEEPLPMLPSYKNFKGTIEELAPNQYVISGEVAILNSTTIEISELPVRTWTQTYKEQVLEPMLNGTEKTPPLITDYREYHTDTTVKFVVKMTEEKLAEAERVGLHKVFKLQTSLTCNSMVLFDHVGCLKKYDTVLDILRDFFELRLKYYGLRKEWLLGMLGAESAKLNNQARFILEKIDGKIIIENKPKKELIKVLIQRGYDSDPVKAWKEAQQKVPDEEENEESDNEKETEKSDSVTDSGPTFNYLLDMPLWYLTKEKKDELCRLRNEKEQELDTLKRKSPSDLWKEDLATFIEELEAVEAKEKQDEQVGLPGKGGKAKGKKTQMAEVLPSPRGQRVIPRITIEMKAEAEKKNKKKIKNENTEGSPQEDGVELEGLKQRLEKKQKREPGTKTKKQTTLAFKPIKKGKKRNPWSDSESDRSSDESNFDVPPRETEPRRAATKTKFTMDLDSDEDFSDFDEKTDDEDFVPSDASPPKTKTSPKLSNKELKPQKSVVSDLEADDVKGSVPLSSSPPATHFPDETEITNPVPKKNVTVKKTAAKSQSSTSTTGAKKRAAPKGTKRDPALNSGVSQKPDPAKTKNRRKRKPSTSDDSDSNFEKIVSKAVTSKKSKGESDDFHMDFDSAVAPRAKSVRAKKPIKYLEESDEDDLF
# Method in brief: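 Human topo IIα (1 unit) with 200 ng supercoiled pBR322 in Tris-HCl pH 7.9, 50 mM NaCl, 5 mM MgCl2, 1 mM EDTA, 1 mM ATP, BSA, 30 min at 30 °C. DMSO was matched in the enzyme-only control. Stopped with EDTA; 1% agarose/TAE gel, ethidium stain, supercoiled band quantified by UV imaging. Etoposide was the positive control.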
# MDA-MB-468 = assay: Growth inhibition of human MDA-MB-468 cells after 48 hrs by sulforhodamine B assay; assay type: functional; settings: MDA-MB-468, 48 h
# Method in brief: (§1)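 NCI five-dose screen on the full 60-cell-line panel. Cells were given 10-fold dilutions from 10^-4 to 10^-8 M with continuous 48 h exposure, and growth was read by SRB staining. Percent growth was taken from time-zero, control and treated absorbances. GI50, TGI and LC50 were then derived, the GI50 being the concentration that gives a 50% lower net protein increase than control.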
# PC-3 = assay: Growth inhibition of human PC3 cells after 48 hrs by sulforhodamine B assay; assay type: functional; settings: PC-3, 48 h; method in brief: as §1
# [3] = Growth inhibition of human NCI-ADR-RES cells after 48 hrs by sulforhodamine B assay; assay type: functional; settings: for CC50: read-out: LC50 (the source's name); method in brief: as §1
# IGROV-1 = assay: Growth inhibition of human IGROV1 cells after 48 hrs by sulforhodamine B assay; assay type: functional; settings: IGROV-1, 48 h
# Method in brief: (§2)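 NCI 60-panel five-dose test at 10-fold dilutions, 10^-4 to 10^-8 M, with 48 h continuous exposure and SRB protein read-out. Percent growth derived from time-zero, untreated-control and treated absorbances. GI50 is the concentration where [(Ti-Tz)/(C-Tz)]×100 = 50. TGI is taken at Ti = Tz. LC50 is taken at [(Ti-Tz)/Tz]×100 = -50.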
# M14 = assay: Growth inhibition of human M14 cells after 48 hrs by sulforhodamine B assay; assay type: functional; settings: M14, 48 h; method in brief: as §2
# Malme-3M = assay: Growth inhibition of human MALME-3M cells after 48 hrs by sulforhodamine B assay; assay type: functional; method in brief: as §2
# SF-539 = assay: Growth inhibition of human SF539 cells after 48 hrs by sulforhodamine B assay; assay type: functional; settings: SF-539, 48 h; for CC50: read-out: LC50 (the source's name); method in brief: as §1
# NCI-H460 = assay: Growth inhibition of human NCI-H460 cells after 48 hrs by sulforhodamine B assay; assay type: functional; settings: NCI-H460, 48 h; for CC50: read-out: LC50 (the source's name); method in brief: as §1
# SR = assay: Growth inhibition of human SR cells after 48 hrs by sulforhodamine B assay; assay type: functional
# Method in brief: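 NCI 60-cell panel, five concentrations (10-fold dilutions, 0.01–100 µM), 48 h continuous exposure; SRB protein stain read spectrophotometrically. Percent growth from time-zero, untreated-control and treated absorbances. GI50 is the concentration giving 50% lower net protein increase than control. Values beyond the tested range are reported as more or less than the highest or lowest concentration.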
# HL-60(TB) = assay: Growth inhibition of human HL-60(TB) cells after 48 hrs by sulforhodamine B assay; assay type: functional; settings: HL-60, 48 h; for CC50: read-out: LC50 (the source's name)
# Method in brief: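 NCI 60-panel five-dose screen: cells exposed continuously for 48 h to 10-fold dilutions from 10^-4 to 10^-8 M; SRB protein staining read spectrophotometrically. Percent growth from time-zero, untreated-control and treated absorbances; GI50 is the concentration giving 50% lower net protein increase than control.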
# MDA-MB-231 = assay: Growth inhibition of human MDA-MB-231 cells assessed as cell growth at 10^-5 M after 48 hrs by sulforhodamine B assay; assay type: functional; settings: MDA-MB-231, 48 h, read-out: Activity
# Method in brief: (§3)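 NCI 60-cell-line primary one-dose screen. Cells were exposed to a single 10^-5 M concentration for 48 h. The end point was sulforhodamine B protein staining, read spectrophotometrically. Results are reported as percent growth of treated cells relative to untreated control cells.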
# MCF7 = assay: Growth inhibition of human MCF7 cells assessed as cell growth at 10^-5 M after 48 hrs by sulforhodamine B assay; assay type: functional; settings: MCF7, 48 h, read-out: Activity
# Method in brief: (§4)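 NCI 60-cell-line primary screen. Single concentration of 10^-5 M, 48 h incubation. End point by sulforhodamine B protein staining read spectrophotometrically. Reported as percent growth of treated cells relative to untreated control cells.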
# TK-10 = assay: Growth inhibition of human TK10 cells assessed as cell growth at 10^-5 M after 48 hrs by sulforhodamine B assay; assay type: functional; settings: TK-10, 48 h, read-out: Activity
# Method in brief: (§5)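 NCI primary one-dose screen: single concentration of 10^-5 M added to culture, 48 h incubation, SRB protein-dye endpoint. Percent growth of treated cells measured spectrophotometrically against untreated controls.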
# OVCAR-5 = assay: Growth inhibition of human OVCAR5 cells assessed as cell growth at 10^-5 M after 48 hrs by sulforhodamine B assay; assay type: functional; settings: OVCAR-5, 48 h, read-out: Activity; method in brief: as §3
# U-251 = assay: Growth inhibition of human U251 cells assessed as cell growth at 10^-5 M after 48 hrs by sulforhodamine B assay; assay type: functional; settings: U-251, 48 h, read-out: Activity; method in brief: as §5
# SF-268 = assay: Growth inhibition of human SF268 cells assessed as cell growth at 10^-5 M after 48 hrs by sulforhodamine B assay; assay type: functional; settings: SF-268, 48 h, read-out: Activity; method in brief: as §3
# HT-29 = assay: Growth inhibition of human HT-29 cells assessed as cell growth at 10^-5 M after 48 hrs by sulforhodamine B assay; assay type: functional; settings: HT-29, 48 h, read-out: Activity; method in brief: as §4
# [4] = Growth inhibition of human HCC2998 cells assessed as cell growth at 10^-5 M after 48 hrs by sulforhodamine B assay; assay type: functional; settings: HCC 2998, 48 h, read-out: Activity; method in brief: as §4
# NCI-H322M = assay: Growth inhibition of human NCI-H322M cells assessed as cell growth at 10^-5 M after 48 hrs by sulforhodamine B assay; assay type: functional; settings: read-out: Activity; method in brief: as §3
compound,measurement,setting,value
COc1cc(/C=C/C(=O)c2ccc(NC(=O)CN3CCN(c4cc5c(cc4F)c(=O)c(C(=O)O)cn5C4CC4)CC3)cc2)cc(OC)c1OC,solubility,[1],2.13 µg/mL
same,inhibition,[2],5.2%
same,GI50,MDA-MB-468,0.33 µM
same,LC50 (concentration killing 50% of starting cells),MDA-MB-468,40.7 µM
same,TGI,MDA-MB-468,1.78 µM
same,GI50,PC-3,0.56 µM
same,LC50,PC-3,> 100 µM
same,TGI,PC-3,> 100 µM
same,GI50,[3],57.6 µM
same,TGI,[3],> 100 µM
same,CC50,[3],> 100 µM
same,GI50,IGROV-1,0.4 µM
same,LC50 (concentration giving 50% net cell kill),IGROV-1,8.43 µM
same,TGI,IGROV-1,1.72 µM
same,GI50,M14,0.77 µM
same,LC50 (concentration giving 50% net cell kill),M14,> 100 µM
same,TGI,M14,7.16 µM
same,GI50,Malme-3M,1.81 µM
same,LC50,Malme-3M,> 100 µM
same,TGI,Malme-3M,7.65 µM
same,GI50,SF-539,0.49 µM
same,TGI,SF-539,2.62 µM
same,CC50,SF-539,> 100 µM
same,GI50,NCI-H460,0.37 µM
same,TGI,NCI-H460,3.79 µM
same,CC50,NCI-H460,> 100 µM
same,GI50,SR,0.21 µM
same,LC50 (concentration killing 50% of cells),SR,> 100 µM
same,TGI,SR,> 100 µM
same,GI50,HL-60(TB),1.11 µM
same,TGI,HL-60(TB),> 100 µM
same,CC50,HL-60(TB),> 100 µM
same,growth at 10 µM,MDA-MB-231,27.6%
same,growth at 10 µM,MCF7,26.5%
same,growth at 10 µM,TK-10,19.1%
same,growth at 10 µM,OVCAR-5,16.9%
same,growth at 10 µM,U-251,-55.8%
same,growth at 10 µM,SF-268,-1.11%
same,growth at 10 µM,HT-29,-3.37%
same,growth at 10 µM,[4],-11.6%
same,growth at 10 µM,NCI-H322M,-7.05%
O=C(CN1CCN(c2cc3c(cc2F)c(=O)c(C(=O)O)cn3C2CC2)CC1)Nc1ccc(C(=O)/C=C/c2ccccc2)cc1,solubility,[1],2.73 µg/mL
same,inhibition,[2],35.7%
same,GI50,MDA-MB-468,2.45 µM
same,LC50 (concentration killing 50% of starting cells),MDA-MB-468,> 100 µM
same,TGI,MDA-MB-468,23.2 µM
same,GI50,PC-3,3.16 µM
same,LC50,PC-3,> 100 µM
same,TGI,PC-3,> 100 µM
same,GI50,[3],9.75 µM
same,TGI,[3],> 100 µM
same,CC50,[3],> 100 µM
same,GI50,IGROV-1,3.67 µM
same,LC50 (concentration giving 50% net cell kill),IGROV-1,> 100 µM
same,TGI,IGROV-1,> 100 µM
same,GI50,M14,5.22 µM
same,LC50 (concentration giving 50% net cell kill),M14,> 100 µM
same,TGI,M14,> 100 µM
same,GI50,Malme-3M,2.89 µM
same,LC50,Malme-3M,> 100 µM
same,TGI,Malme-3M,8.87 µM
same,GI50,SF-539,3.6 µM
same,TGI,SF-539,> 100 µM
same,CC50,SF-539,> 100 µM
same,GI50,NCI-H460,3.17 µM
same,TGI,NCI-H460,> 100 µM
same,CC50,NCI-H460,> 100 µM
same,GI50,SR,1.54 µM
same,LC50 (concentration killing 50% of cells),SR,> 100 µM
same,TGI,SR,6.1 µM
same,GI50,HL-60(TB),9.44 µM
same,TGI,HL-60(TB),> 100 µM
same,CC50,HL-60(TB),> 100 µM
same,growth at 10 µM,MDA-MB-231,55.1%
same,growth at 10 µM,MCF7,12.5%
same,growth at 10 µM,TK-10,39.9%
same,growth at 10 µM,OVCAR-5,82.6%
same,growth at 10 µM,U-251,14.9%
same,growth at 10 µM,SF-268,37%
same,growth at 10 µM,HT-29,11.4%
same,growth at 10 µM,[4],70.1%
same,growth at 10 µM,NCI-H322M,73.7%
